Neddyl block = blocks human cullin neddylation. P61081+Q13564. inhibition, % at 25 µM. TR-FRET cullin neddylation, biochemical. 0.58% of 360,000 active. AID 651699; in the data active = inhibition above about 36%
ARFGAP1 inhibitor = inhibitors of rat ARFGAP1. inhibition, % at 16.5 µM. Arfgap1-stimulated ARF1 GTP hydrolysis, GDP FP detection. 0.26% of 360,000 active;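 active = inhibition above a per-plate limit, mean inhibition of low control wells plus 3 SD, cut at about 25% in these data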;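 also: 0% = DMSO wells with enzyme and 100% = wells lacking Arfgap1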
Target sequence (Q62848 1-136 limits assumed): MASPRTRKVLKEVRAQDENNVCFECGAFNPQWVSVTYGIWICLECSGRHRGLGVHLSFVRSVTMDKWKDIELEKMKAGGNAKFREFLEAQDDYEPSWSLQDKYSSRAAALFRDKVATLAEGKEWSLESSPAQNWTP
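Assay system: Rat Arfgap1 GAP domain (His6, aa 1-136), purified enzyme | Buffer or medium: HEPES 25 mM pH 7.5, NaCl 150 mM, MgCl2, DTT | Schedule: GTP hydrolysis reaction 2 h at 25 °C | Signal: FP of antibody-bound GDP Alexa 633 tracer, ex 620/em 688 nm | Measure: Percent inhibition of Arfgap1-stimulated GTP hydrolysis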
H9c2 protect = modulators protecting cardiomyocytes from myocardial damage. H9c2 cardiomyocytes, H2O2 injury protection, ATPLite, 2 h. protection from H2O2 cell death, % at 20 µM. 0.63% of 360,000 active;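 active = compounds giving at least 50% protection of heart cells from peroxide-induced death in the single-dose screen, raw or plate-pattern-corrected value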;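 also: 0% = DMSO wells with peroxide and 100% = DMSO wells without peroxide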
ASAP1 inh = blocks human ASAP1-stimulated Arf1 GTP hydrolysis; 0.19% of 360,000 active; Q9ULH1; inhibition, % at 16.5 µM; GDP FP detection; in the data active = inhibition above about 25%;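 also: 0% = vehicle with enzyme and substrate and 100% = no enzyme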
Target sequence (Q9ULH1 325-724 limits assumed): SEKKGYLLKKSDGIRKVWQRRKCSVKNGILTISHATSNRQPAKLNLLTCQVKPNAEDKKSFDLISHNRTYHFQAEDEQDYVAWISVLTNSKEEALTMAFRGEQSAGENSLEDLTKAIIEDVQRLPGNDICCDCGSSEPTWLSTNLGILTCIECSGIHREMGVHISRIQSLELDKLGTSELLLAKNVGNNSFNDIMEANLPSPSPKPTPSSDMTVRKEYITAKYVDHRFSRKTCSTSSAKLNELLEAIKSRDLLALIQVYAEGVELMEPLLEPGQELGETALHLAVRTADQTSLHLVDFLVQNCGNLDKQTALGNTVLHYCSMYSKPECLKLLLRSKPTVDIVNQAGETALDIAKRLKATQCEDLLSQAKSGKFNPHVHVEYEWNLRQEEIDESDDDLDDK
ASAP1 inh confirm = ASAP1 inhibition confirmed | 37% of 620 active | shares compounds with ASAP1 inh | inhibition, % at 16.5 µM | ASAP1-stimulated Arf1 GTPase, GDP fluorescence polarization | AID 624431;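 active = mean inhibition over triplicates exceeds the hit threshold derived for the earlier primary screening run, cut at about 25% in these data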
* marks the source's active call; other numbers are inactive results; . = not tested or not shown. Only some compounds are listed: those with a hit (about 1.6% of all), similar ones and a draw of the others.

SMILES	Neddyl block	ARFGAP1 inhibitor	H9c2 protect	ASAP1 inh	ASAP1 inh confirm
CCOc1cc(Br)c(Br)c(C=Nc2ccc(NC(C)=O)cc2)c1O	-6.6	2.2	93.9*	-11.2	.
O=C(Nc1ccc(CSc2ccccc2)cc1)c1ccco1	4.2	3.2	-3.3	24.8*	6.9
O=C(NCCN1CCC(n2c(=O)[nH]c3ccccc32)CC1)c1cccnc1Cl	-0.7	-4.0	.	-3.6	.
Cc1ccccc1-c1cccc2[nH]c3c(c12)CCN1C(=O)[C@H]2[C@H](C)ON(C)[C@H]2C[C@@H]31	.	8.2	.	-3.6	.
NC(=O)C1=C(c2ccccc2)c2ccccc2C1=O	-10.8	-4.6	55.1*	12.1	.
CCOc1ccc(NC(=O)CN(C)C(=O)c2cn(-c3ccc(C)cc3)nc2-c2cccc(OC)c2)cc1OCC	-17.2	11.3	18.1	34.0*	14.3
COc1ccc(/C=C/C(=O)NCC(=O)N/N=C/c2cc(Br)ccc2OC)cc1	-9.5	24.3	4.4	7.4	.
Cc1nc2c(OCc3cc(Cl)cc(Cl)c3)cccn2c1N(C)C(=O)CCC1CCCC1	8.0	-0.7	-5.6	18.0	.
CC(C(=O)NCC1CCCO1)N(C(=O)c1snc(C(N)=O)c1N)c1cccc(F)c1 (stereo not drawn)	52.3*	2.5	1.0	6.6	.
CCOC(=O)CC1(Cc2ccccc2)Oc2ccccc2O1	.	-8.4	.	4.2	.
COc1cc2nc(NCCCN3CCN(C)CC3)n3nc(-c4ccccc4)nc3c2cc1OC	.	15.8	30.5	36.4*	24.1
O=C(COC(=O)CCc1nc2ccccc2c(=O)[nH]1)NC(=O)NC1CCCC1	-0.1	-6.0	33.7	4.4	.
CN(C)N(Cc1ccccc1)C(=O)C(O)(c1ccccc1)c1ccccc1	1.5	-3.5	60.1*	-1.6	.
COc1ccc(-c2csc(NC(=O)C3=COCCO3)n2)cc1OC	7.8	-0.4	7.6	15.4	.
CSc1cccc2sc(NC(=O)C3=COCCO3)nc12	51.9*	18.9	-0.6	14.5	.
CNC(=S)N/N=C/c1ccc(-c2ccc(Cl)c([N+](=O)[O-])c2)o1	-22.4	4.9	21.3	-2.1	.
N#CN=CN1CC=C(c2ccc(Cl)cc2)CC1	7.7	-3.7	1.1	-6.6	.
COCCNC(=O)CSc1nc(-c2ccc(OC)c(OC)c2)cc(C(F)(F)F)n1	40.5*	-4.1	6.5	1.5	.
O=C1C=CC(=O)N1c1cccc2cccnc12	7.5	2.5	13.6	25.2*	3.2
CCCN(C(=O)C1CCCN(c2ncnc3c2nc2n3CCCCC2)C1)c1ccccc1C (stereo not drawn)	.	-13.1	.	9.3	.
Brc1csc(C=Nc2ccc3c(c2)OCCOCCOCCOCCO3)c1	-37.4	2.1	-5.0	-11.7	.
CC1CN(S(=O)(=O)c2ccc(NC(=O)c3cc(-c4ccccc4O)n[nH]3)cc2)CC(C)O1 (stereo not drawn)	-3.6	0.2	-15.7	25.9*	21.2
COc1ccc(/C=N/NC(=O)c2cc(-c3ccc4c(c3)OCO4)n[nH]2)cc1OC	28.1	19.7	65.1*	26.0*	33.7*
O=c1c2ccccc2sn1-c1ccc(S(=O)(=O)N2CCCCC2)cc1	-149.9	7.4	-1.7	25.3*	8.4
COc1ccc(-c2cc(C(=O)N3CCCCC3)c3ccccc3n2)cc1OC	54.2*	2.3	7.3	3.0	.
SMILES	Neddyl block	ARFGAP1 inhibitor	H9c2 protect	ASAP1 inh	ASAP1 inh confirm
C/C(=N\NC(=O)c1cc(-c2cccnc2)nc2ccccc12)c1ccccc1O	2.2	0.3	59.6*	0.2	.
CC(=O)c1sc(NC(=O)CCc2ccccc2)nc1C	-298.7	-9.1	1.9	10.4	.
C[C@@H]1CN([C@@H](C)CO)C(=O)c2cc(Br)cnc2O[C@@H]1CN(C)Cc1ccc(Oc2ccccc2)cc1	6.0	7.8	-1.9	0.8	.
O=C(NCC(=O)N(Cc1cccs1)C(C(=O)NC1CCCCC1)c1ccco1)c1ccco1 (stereo not drawn)	-1.2	3.8	77.2*	-2.9	.
N#Cc1c(-c2ccco2)cc(-c2ccccc2)[nH]c1=O	.	-0.6	3.2	-5.6	.
O=C(NCc1ccco1)C12CN(Cc3ccccc3)CC1C(c1cccc([N+](=O)[O-])c1)=NO2 (stereo not drawn)	-47.3	0.3	4.1	24.8*	7.9
CCC(C)(C)NC(=O)C(c1ccc(OC)cc1)N(C(=O)CCC(=O)Nc1cc(C)on1)c1ccccc1OC (stereo not drawn)	0.7	-1.4	3.0	27.1*	5.3
COc1cccc(C=NNC(=O)c2ccncc2)c1O	-12.5	6.0	34.8	-6.1	.
CC(Nc1cccc2ccccc12)C(=O)N/N=C/c1ccc([N+](=O)[O-])cc1 (stereo not drawn)	-48.6	6.3	-5.7	26.2*	8.6
O=C(Nc1ccc(Br)cc1)c1cccc2c1C(=O)N(C1CCCCC1)C2	-3.8	-2.2	-6.4	0.1	.
O=C(c1ccco1)N1CCN(Cc2nc3ccc([N+](=O)[O-])cc3c(=O)n2-c2ccccc2F)CC1	-30.6	-1.2	54.4*	-0.8	.
CN(C(=O)[C@@H](Cc1ccccc1)NC(=O)[C@H]1O[C@@H](n2cnc3c(=O)[nH]c(N)nc32)[C@H](O)[C@@H]1O)C1CCCCC1	.	-2.2	.	-10.0	.
COC(=O)[C@@]1(Cc2ccccc2)[C@H]2C(=O)N(Cc3ccccc3)C(=O)[C@H]2[C@H]2CN=C(SCc3ccc(C#N)cc3)N21	0.3	-4.6	44.0	13.0	.
COc1cc(C(C(=O)NC2CCCC2)N(Cc2ccco2)C(=O)c2snc(C(N)=O)c2N)cc(OC)c1OC (stereo not drawn)	21.7	2.6	9.5	0.9	.
Cc1cccc(C)c1Nc1c(-c2ccc(N3CCOCC3)cc2)nc2cnccn12	.	-6.2	-6.0	-7.2	.
CCOC(=O)[C@]12CCCC=C1N(CCC1=CCCCC1)C(=O)[C@H](CC(=O)NCCCN1CCCC1=O)C2	0.5	-13.7	.	-5.0	.
CC(=O)NCCNc1nc2cc(-c3ccccc3)sc2c(=O)n1C	-94.6	-4.5	5.7	28.0*	5.1
COc1ccc(C(C(=O)Nc2c(C)cccc2C)N2CCN(C)CC2)cc1 (stereo not drawn)	8.0	-7.1	.	-1.9	.
CN(C)c1ccc(C(C(=O)NC2CCCCC2)N(Cc2ccco2)C(=O)c2snc(C(N)=O)c2N)cc1 (stereo not drawn)	-4.5	7.3	52.8*	-4.3	.
COC(=O)C1=C(C)N(Cc2ccccc2C(F)(F)F)C(=NCc2ccc3c(c2)OCO3)NC1c1cccc(C(F)(F)F)c1 (stereo not drawn)	.	6.0	.	7.1	.
Cc1ccc2nc(SCC(=O)NC3CCCC3)nc(=O)n2c1	4.4	16.4	4.3	13.9	.

Screening data: PubChem, several laboratories
